Activity calls are given as the source filed them. The rule behind the calls is not given here.
What was measured:
[1] = Cytotoxicity against human MRC5 SV2 cells assessed as reduction in cell viability incubated for 3 days by resazurin dye based assay; settings: MRC-5 SV2, 72 h
[2] = Selectivity index, ratio for EC50 for human MRC5 SV2 cells to EC50 for Trypanosoma cruzi Tulahuen CL2 amastigotes infected in human MRC5 SV2 cells; format: toxicity, cell-based; settings: read-out: Ratio EC50
[3] = Drug metabolism in mouse liver microsomes assessed as CYP450-mediated metabolism by measuring parent compound remaining at 5 uM measured immediately in presence of NADPH by UPLC-MS analysis; format: ADME; settings: read-out: Stability
Summary of the method: (§1)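 Compound incubated with male mouse, rat, dog or pooled human S9 fractions, with NADPH (phase I) or […], sampled at 0, 15, 30 and 60 min. Read-out is percent parent remaining. Two independent experiments of two biological replicates; diclofenac and fluconazole used as assay controls.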

[4] = Drug metabolism in mouse liver microsomes assessed as UGT-mediated metabolism by measuring compound remaining at 5 uM incubated for 30 mins in presence of UDPGA by UPLC-MS analysis; format: ADME; settings: read-out: Stability; summary of the method: as §1
[5] = Drug metabolism in rat liver microsomes assessed as CYP450-mediated metabolism by measuring parent compound remaining at 5 uM incubated for 15 mins in presence of NADPH by UPLC-MS analysis; format: ADME; settings: read-out: Stability; summary of the method: as §1
[6] = Drug metabolism in rat liver microsomes assessed as UGT-mediated metabolism by measuring compound remaining at 5 uM incubated for 15 mins in presence of UDPGA by UPLC-MS analysis; format: ADME; settings: read-out: Stability; summary of the method: as §1
[7] = Drug metabolism in rat liver microsomes assessed as UGT-mediated metabolism by measuring compound remaining at 5 uM incubated for 30 mins in presence of UDPGA by UPLC-MS analysis; format: ADME; settings: read-out: Stability; summary of the method: as §1
[8] = Drug metabolism in dog liver microsomes assessed as CYP450-mediated metabolism by measuring parent compound remaining at 5 uM measured immediately in presence of NADPH by UPLC-MS analysis; format: ADME, Canis lupus familiaris; settings: read-out: Stability; summary of the method: as §1
[9] = Drug metabolism in dog liver microsomes assessed as CYP450-mediated metabolism by measuring parent compound remaining at 5 uM incubated for 60 mins in presence of NADPH by UPLC-MS analysis; format: ADME, Canis lupus familiaris; settings: read-out: Stability; summary of the method: as §1
[10] = Drug metabolism in dog liver microsomes assessed as UGT-mediated metabolism by measuring compound remaining at 5 uM incubated for 30 mins in presence of UDPGA by UPLC-MS analysis; format: ADME, Canis lupus familiaris; settings: read-out: Stability; summary of the method: as §1
Cytochrome P450 = Cytochrome P450 (Homo sapiens, UniProt P04798+P05177+P05181+P08684+P10632+P10635+P11509+P11712+P13584+P20813+P20815+P20853+P24462+P24903+P33260+P33261+P51589+P78329+P98187+Q02928+Q08477+Q16678+Q16696+Q5TCH4+Q6VVX0+Q7Z449+Q8TAV3+Q96SQ9+Q9HB55); experiment: Drug metabolism in human liver S9 fraction assessed as CYP450-mediated metabolism by measuring parent compound remaining at 5 uM incubated for 15 mins in presence of NADPH by UPLC-MS analysis; format: ADME, subcellular; settings: read-out: Stability; summary of the method: as §1
[11] = target: T1, UDP-glucuronosyltransferases (UGTs) (Homo sapiens, UniProt O60656+O75310+O75795+P06133+P0DTE4+P0DTE5+P16662+P19224+P22309+P22310+P35503+P35504+P36537+P54855+Q6UWM9+Q9BY64+Q9HAW7+Q9HAW8+Q9HAW9); experiment: Drug metabolism in human liver S9 fraction assessed as UGT-mediated metabolism by measuring compound remaining at 5 uM measured immediately in presence of UDPGA by UPLC-MS analysis; format: ADME, subcellular; settings: read-out: Stability; summary of the method: as §1
[12] = target: T1, UDP-glucuronosyltransferases (UGTs); experiment: Drug metabolism in human liver S9 fraction assessed as UGT-mediated metabolism by measuring compound remaining at 5 uM incubated for 15 mins in presence of UDPGA by UPLC-MS analysis; format: ADME, subcellular; settings: read-out: Stability; summary of the method: as §1
Trypanosoma cruzi [13] = experiment: In vivo antitrypanosomal activity against Trypanosoma cruzi Y trypomastigotes infected in Swiss mouse assessed as reduction in parasitemia at 25 mg/kg, po administered twice daily via gavage for 5 days starting from 5 days post-infection and measured 8 days post-infection by light microscopic method relative to control; format: functional; parameters: scale not given: the % may be the effect or the level left
Summary of the method: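 Male Swiss Webster mice (18-20 g, six per group) were infected i.p. with 10⁴ Y-strain bloodstream trypomastigotes. Treatment began at 5 dpi, only in mice with detectable parasitemia. Dosing was 25 mg/kg b.i.d. by oral gavage for 5 days, using a 2.0 mg/mL formulation in 10% EtOH, 0.1 M citrate pH 3.02. Parasites in 5 μL tail-vein blood were counted microscopically up to 30 dpi, against vehicle-treated infected mice.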

Trypanosoma cruzi [14] = experiment: In vivo antitrypanosomal activity against Trypanosoma cruzi Y trypomastigotes infected in Swiss mouse assessed as reduction in parasitemia at 25 mg/kg, po administered twice daily for 5 days with 2 days interval for 3 cycles and measured up to 30 days post-infection by light microscopy; format: functional, organism-based
Summary of the method: (§2)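 Male Swiss Webster mice infected i.p. with 10⁴ Y-strain bloodstream trypomastigotes; six per group. Oral gavage from 5 dpi for 15 days (three 5-day rounds, 2 days off): test compound 25 mg/kg b.i.d., benznidazole 100 mg/kg s.i.d. Parasites counted in 5 μL tail blood to 30 dpi; mortality followed to 53 dpi.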

Trypanosoma cruzi [15] = experiment: In vivo antitrypanosomal activity against Trypanosoma cruzi Y trypomastigotes infected in Swiss mouse assessed as mouse survival at 25 mg/kg, po administered twice daily for 5 days with 2 days interval for 3 cycles and measured […]; format: functional, organism-based; summary of the method: as §2
[16] = Toxicity in Swiss Webster mouse infected with Trypanosoma cruzi Y trypomastigotes assessed as body weight loss at 25 mg/kg, po administered twice daily for 5 days with 2 days interval for 3 cycles; format: organism-based; settings: in vivo
Summary of the method: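 Y-strain-infected male Swiss Webster mice were dosed orally for 15 days (three rounds of 5 days, 2 drug-free days between) starting at 5 dpi. Regimens were 25 mg/kg b.i.d. or benznidazole 100 mg/kg s.i.d. Weight loss was recorded as a sign of toxicity, with mortality checked daily up to 53 dpi. There were six mice per group.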

Trypanosoma cruzi [17] = experiment: Antitrypanosomal activity against bloodstream form of Trypanosoma cruzi Y trypomastigotes measured after 24 hrs by Neubauer chamber-based light microscopic analysis; format: functional, organism-based
Trypanosoma cruzi [18] = experiment: Antitrypanosomal activity against Trypanosoma cruzi Y amastigotes infected in Swiss mouse primary cardiac cells replenished for every 48 hrs for 168 hrs by geimsa staining based assay; format: functional, organism-based
Summary of the method: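 Primary mouse cardiac cells infected 24 h at 37 °C with Y-strain bloodstream trypomastigotes (parasite:host 10:1), washed, then exposed 168 h at 37 °C to serial dilutions, medium with compound renewed every 48 h. Giemsa stained; infected cells and parasites per infected cell scored in 200 host cells. EC50 from inhibition of infection index; two independent determinations.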

[19] = Cytotoxicity against Swiss mouse primary cardiac cells assessed as reduction in cell viability incubated for 24 hrs by PrestoBlue dye based colorimetry
Trypanosoma cruzi [20] = experiment: Antitrypanosomal activity against Trypanosoma cruzi Y amastigotes infected in Swiss mouse primary cardiac cells incubated for 168 hrs with media replenishment for every 48 hrs followed by compound washout and measured after 168 hrs by light microscopic method; format: functional, organism-based
Summary of the method: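 Cardiac cells plated 24 h, then infected 24 h at 37 °C with Y-strain bloodstream trypomastigotes (parasite:host 10:1) and washed. Serial dilutions (up to 5 µM) for 168 h at 37 °C, drug medium renewed every 48 h. PBS rinse, 168 h drug-free. Giemsa-stained; infected cells and parasites per cell scored in 200 cells. EC50 from infection-index inhibition; two experiments, duplicate.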

remaining at 0 min, 5 µM [3]: 100%
remaining at 0.5 h, 5 µM [4]: 103%
remaining at 0.25 h, 5 µM [5]: 88%
remaining at 0.25 h, 5 µM [6]: 97%
remaining at 0.5 h, 5 µM [7]: 94%
remaining at 0 min, 5 µM [8]: 100%
remaining at 1 h, 5 µM [9]: 92%
remaining at 0.5 h, 5 µM [10]: 94%
remaining at 0.25 h, 5 µM (Cytochrome P450): 99%
remaining at 0 min, 5 µM [11]: 100%
remaining at 0.25 h, 5 µM [12]: 99%
EC50 (Trypanosoma cruzi [17]): > 70 µM
EC50 (Trypanosoma cruzi [18]): 0.089 µM
EC50 (Trypanosoma cruzi [20]): > 5 µM
Structure (SMILES): Nc1ccnc2c1c(I)cn2[C@@H]1O[C@H](CO)[C@@H](O)[C@H]1O
EC50 [1]: > 64 µM
selectivity ratio [2]: > 1600
Activity (Trypanosoma cruzi [13]): 95%
Activity (Trypanosoma cruzi [14]): Active
Activity (Trypanosoma cruzi [15]): inactive
Activity [16]: Non-Toxic
EC50 [19]: > 400 µM

From ChEMBL document CHEMBL4414577, “Discovery of Pyrrolo[2,3-b]pyridine (1,7-Dideazapurine) Nucleoside Analogues as Anti-Trypanosoma cruzi Agents” (J Med Chem, 2019)
